Experimental data: PMC9272679 (Computers in Biology and Medicine, 2022)
Marks after values point to notes of the source that are not given here.

Assays:
NCI–H226 = test: In vitro antiproliferative assay; assay type: cell-based, human; settings: for mean optical densities: 48 h, SRB, 515 nm
How it was run: (§1)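 NCI-sourced cells grown in DMEM with 10% FBS, penicillin 25 U/mL and streptomycin 25 U/mL (37 °C, 5% CO2, 95% humidity). 5000–40,000 viable cells/well attached 24 h, then fresh medium with test compound at 0, 0.1, 1.0, 10 or 100 μM for 48 h. TCA-fixed (10%, 1 h RT), 0.4% SRB stain 60 min, acetic acid wash, Tris-solubilised dye read at 515 nm. GI50 and TGI calculated; triplicates, mean ± SD.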

MCF7 = test: In vitro antiproliferative assay; assay type: cell-based, human; settings: for mean optical densities: 48 h, SRB, 515 nm
How it was run: as §1

HOP-62 = test: In vitro antiproliferative assay; assay type: cell-based, human; settings: for mean optical densities: 48 h, SRB, 515 nm
How it was run: as §1

NCI–H322 M = test: In vitro antiproliferative assay; assay type: cell-based, human; settings: 48 h; for mean optical densities: NCI–H322 M, SRB, 515 nm
How it was run: as §1

A549/ATCC = test: In vitro antiproliferative assay; assay type: cell-based, human; settings: for mean optical densities: A549/ATCC, 48 h, SRB, 515 nm
How it was run: as §1

NCI–H522 = test: In vitro antiproliferative assay; assay type: cell-based, human; settings: for mean optical densities: 48 h, SRB, 515 nm
How it was run: as §1

[1] = In vivo pharmacokinetics in rats; set-up: species or system Male albino Wistar rats; settings: male, Wistar, rat, plasma, po, 5 mg/kg
How it was run: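 Rats were given test compound at 5 mg/kg BW orally. Blood was drawn hourly over 24 h (24 samples) into Na2EDTA tubes, and plasma was quantified by UPLC. Cmax, Tmax and AUC0-t were taken from the plasma concentration-time curve. K came from the terminal log-linear slope, and AUC0→∞ was calculated as AUC0-t + Clast/K.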

[2] = test system: five cell lines originating from human lungs; test: In vitro antiproliferative assay; assay type: cell-based; settings: read-out: IC50 range
How it was run: as §1

K-562 = test: In vitro antiproliferative assay; assay type: cell-based, human; settings: for mean optical densities: 48 h, SRB, 515 nm
How it was run: as §1

A549 = test: In vitro antiproliferative assay; assay type: cell-based, human; settings: for mean optical densities: 48 h, SRB, 515 nm
How it was run: as §1

CCNc1nc2ccccc2c2c(=O)c3cc(Cl)ccc3sc12 [RXn-02, 10-chloro-6-(ethylamino)-12H-thiochromeno[2,3-c] quinolin-12-one]
IC50 (NCI–H226; Homo sapiens, NCI-H226, 48 h): 33.2 µM
mean optical densities (NCI–H226; NCI–H226, RXn-02 0.1 μM): 2.389
mean optical densities (NCI–H226; NCI–H226, RXn-02 1.0 μM): 2.367
mean optical densities (NCI–H226; NCI–H226, RXn-02 10 μM): 2.142*
mean optical densities (NCI–H226; NCI–H226, RXn-02 100 μM): 1.704**
IC50 (MCF7; Homo sapiens, MCF7, 48 h): 47 nM
mean optical densities (MCF7; MCF7, RXn-02 0.1 μM): 1.083
mean optical densities (MCF7; MCF7, RXn-02 1.0 μM): 0.873
mean optical densities (MCF7; MCF7, RXn-02 10 μM): 0.735***
mean optical densities (MCF7; MCF7, RXn-02 100 μM): 0.699***
mean optical densities (HOP-62; HOP-62, RXn-02 0.1 μM): 1.859
mean optical densities (HOP-62; HOP-62, RXn-02 1.0 μM): 1.761
mean optical densities (HOP-62; HOP-62, RXn-02 10 μM): 1.463*
mean optical densities (HOP-62; HOP-62, RXn-02 100 μM): 0.319***
IC50 (HOP-62; Homo sapiens, HOP-62, 48 h): 13.3 µM
IC50 (NCI–H322 M; Homo sapiens, NCI-H322M): 69.5 µM
mean optical densities (NCI–H322 M; RXn-02 0.1 μM): 1.491
mean optical densities (NCI–H322 M; RXn-02 1.0 μM): 1.386
mean optical densities (NCI–H322 M; RXn-02 10 μM): 1.209*
mean optical densities (NCI–H322 M; RXn-02 100 μM): 1.020*
mean optical densities (A549/ATCC; RXn-02 0.1 μM): 1.997
mean optical densities (A549/ATCC; RXn-02 1.0 μM): 1.883
mean optical densities (A549/ATCC; RXn-02 10 μM): 1.602**
mean optical densities (A549/ATCC; RXn-02 100 μM): 1.129**
IC50 (A549/ATCC; Homo sapiens, A549, 48 h): 48.1 µM
IC50 (NCI–H522; Homo sapiens, NCI-H522, 48 h): 24.8 µM
mean optical densities (NCI–H522; NCI–H522, RXn-02 0.1 μM): 2.405
mean optical densities (NCI–H522; NCI–H522, RXn-02 1.0 μM): 2.362
mean optical densities (NCI–H522; NCI–H522, RXn-02 10 μM): 2.110*
mean optical densities (NCI–H522; NCI–H522, RXn-02 100 μM): 1.395**
AUC(0-t) [1]: 18900 ng·h/mL
Cmax [1]: 1760 ng/mL
IC50 [2]: 33.2 to 69.5 µM
IC50 (K-562; Homo sapiens, K562, 48 h): 100 µM
mean optical densities (K-562; K-562, RXn-02 0.1 μM): 1.771
mean optical densities (K-562; K-562, RXn-02 1.0 μM): 1.668
mean optical densities (K-562; K-562, RXn-02 10 μM): 1.242
mean optical densities (K-562; K-562, RXn-02 100 μM): 1.056*
mean optical densities (A549; A549, RXn-02 0.1 μM): 1.997
mean optical densities (A549; A549, RXn-02 1.0 μM): 1.883
mean optical densities (A549; A549, RXn-02 10 μM): 1.602**
mean optical densities (A549; A549, RXn-02 100 μM): 1.129**
IC50 (A549; Homo sapiens, A549, 48 h): 48.1 µM
